DNA FID counter = displaces DNA intercalator in HCV helicase counter-screen; DNA fluorescent intercalator displacement, fluorescence; inhibition, % at 7.9 µM; 290,000 tested, 0.17% active; in the data active = inhibition above about 37%;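 also: 0% = vehicle and 100% = reference compound; higher means more ethidium bromide displaced from hairpin DNA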
PABP FP inh = blocks human PABP binding to poly(A) RNA. fluorescence polarization. inhibition, % at 35 µM. 290,000 tested, 1% active. AID 2014;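 also: calls also rest on retests at 20 µM and on dose response follow-up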
Target sequence (P11940 whole entry, looked up): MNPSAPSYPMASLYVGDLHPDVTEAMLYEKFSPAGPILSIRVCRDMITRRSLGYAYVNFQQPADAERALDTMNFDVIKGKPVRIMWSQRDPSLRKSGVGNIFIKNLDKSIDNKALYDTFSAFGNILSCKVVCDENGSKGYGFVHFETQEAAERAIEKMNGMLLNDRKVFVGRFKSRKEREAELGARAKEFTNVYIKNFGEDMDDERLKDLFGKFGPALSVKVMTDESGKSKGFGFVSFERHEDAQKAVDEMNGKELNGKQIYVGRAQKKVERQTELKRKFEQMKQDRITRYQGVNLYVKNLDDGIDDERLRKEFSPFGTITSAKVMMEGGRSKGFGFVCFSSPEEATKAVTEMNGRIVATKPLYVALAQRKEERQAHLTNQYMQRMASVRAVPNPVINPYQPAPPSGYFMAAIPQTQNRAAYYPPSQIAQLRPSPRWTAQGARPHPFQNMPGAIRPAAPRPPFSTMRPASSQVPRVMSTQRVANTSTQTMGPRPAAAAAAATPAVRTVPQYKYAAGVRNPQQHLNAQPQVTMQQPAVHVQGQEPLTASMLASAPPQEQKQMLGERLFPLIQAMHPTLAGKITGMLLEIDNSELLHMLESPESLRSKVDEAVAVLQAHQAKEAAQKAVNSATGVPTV
eIF4H inh = inhibitors of RNA binding by human eIF4H; 290,000 tested, 0.94% active; inhibition, % at 35 µM; eIF4H fluorescence polarization binding assay;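 also: calls also rest on retests at 20 µM and on dose response follow-up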
NS3 helicase inh = inhibitors of Hepatitis C virus NS3 helicase; NS3 helicase DNA unwinding, Cy5 molecular beacon fluorescence; inhibition, % at 10.9 µM; 290,000 tested, 0.56% active; AID 1800;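 active = inhibition above the mean of all tested compounds plus 3 SD, set per campaign, cut at about 35% in these data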;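 also: 0% = DMSO wells and 100% = thioflavine S control wells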
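assay system = NS3 helicase fragment of HCV | buffer or medium = MOPS pH 6.5, MgCl2, DTT, Tween20, BSA | timing = 60 min unwinding reaction at 25 °C after ATP addition | signal = Cy5 beacon fluorescence read at start and 1 h | read-out basis = % inhibition of unwinding | control set = low DMSO, high thioflavine S at 110 µM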
HCV core dimer = HCV core protein dimerization inhibition | TR-FRET GST/Flag-core106 dimerization, 1536-well | inhibition, % at 5 µM | 300,000 tested, 0.33% active;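 active = inhibition above the mean of all tested compounds plus 3 SD, set per screening campaign, cut at about 45% in these data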
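test system = GST/Flag-tagged HCV core106 proteins | probe or stimulus = Eu donor and XL665 acceptor anti-tag antibodies | times = compound-protein-antibody incubation 4 h at 22.5 °C | signal = TR-FRET, excitation 340 nm, emission 617 and 671 nm | measure = percent inhibition of core106 dimerization signal | controls = wells lacking GST-core106 and wells with excess unlabelled core106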
PABP1 MLLE inh = blocks PAM2 peptide binding to the PABP1 MLLE domain; inhibition, % at 20 µM; GST-MLLE / FITC-PAM2 fluorescence polarization; 360,000 tested, 0.36% active; AID 588489; P11940; in the data active = inhibition above about 35%, passing the limit was not always enough;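 also: plate controls were DMSO wells with GST-MLLE for no effect and wells lacking GST-MLLE protein for full effect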
* marks the source's active call; other numbers are inactive results; ? = inconclusive; · = no result shown. Sampled rows, rich in hits. Any-hit rate of the full collection: about 2%. Unless noted, no rule for the calls is given here.

SMILES | DNA FID counter | PABP FP inh | eIF4H inh | NS3 helicase inh | HCV core dimer | PABP1 MLLE inh
Cc1nn(Cc2ccc(Cl)cc2)c(C)c1NC(=O)c1cc(-c2ccco2)on1 | -22.6 | -2.3 | -16.0 | -4.5 | 7.8 | -19.7
COc1ccc(-c2[nH]nc3nc(N4CCN(C(=O)c5ccoc5)CC4)cc(C(F)(F)F)c23)cc1 | · | · | · | · | · | 4.8
O=[N+]([O-])c1ccc(-c2c[nH]c(=S)[nH]2)cc1 | -1.9 | -1.8 | 4.1 | 19.1 | 53.2* | 10.0
CC(C)=CC(=O)OCc1csc(CC(=O)Nc2ccccc2C)n1 | -26.1 | -5.6 | 3.0 | 0.6 | 7.1 | -30.1
COC(=O)c1sc(NC(=O)CN2CCN(c3cccc(Cl)c3)CC2)c(C(=O)OC)c1C | · | · | · | · | · | -1.5
Cc1cc(C)n(CC2CC(=O)N(c3ccc(C)c(Cl)c3)C2=O)n1 (stereo unspecified) | -9.7 | 99.6* | ? | -1.4 | -9.4 | 12.9
Nc1nc(Cl)nc2c1ncn2C1OCC(O)C(O)C1O (stereo unspecified) | · | · | · | · | · | -10.6
O=C(CCc1nnc2ccc(NCc3ccco3)nn12)Nc1ccccn1 | -22.9 | 43.1 | 88.2* | -3.1 | 4.4 | 13.5
Cc1cccnc1NC(=O)CCc1nnc2ccc(NCc3ccco3)nn12 | -3.6 | 12.0 | 21.0 | 5.9 | -3.0 | 11.3
CCOc1ccc2nc3cc(N=Nc4ccc(N)nc4N)ccc3c(N)c2c1 | · | · | · | · | · | 81.7*
N#CC1=C(N)Oc2cc(N)ccc2C1c1ccsc1 (stereo unspecified) | -12.7 | -2.2 | 13.8 | 12.4 | -6.5 | -20.1
CN(C)CCNC(=O)COc1ccc(C23CC4CC(CC(C4)C2)C3)cc1 | 38.0* | -13.6 | -3.9 | -40.9 | -5.4 | 13.4
CC1Cc2ccccc2N1C(=O)CN1C(=O)NC(C)(c2ccc3c(c2)OCCO3)C1=O (stereo unspecified) | -21.9 | 54.0* | 0.5* | -7.7 | 2.8 | -41.8
CCCC(CCC)C(=O)Nc1ccc2c(c1)N(C(=O)CN1CCN(C)CC1)c1ccccc1CC2 | 48.6* | -8.6 | -6.9 | -55.9 | -12.2 | 6.6
O=C(N/N=C/c1ccco1)c1cc(-c2ccc(Br)s2)[nH]n1 | -5.2 | 22.6 | 7.9 | 9.4 | 2.1 | -5.4
CCN(CC)CCC12CC(C)OC1=Nc1ccccc1NC2=O (stereo unspecified) | · | · | · | · | · | -7.1
O=c1c2c3nc4ccccc4nc3n(/N=C/c3ccco3)c2ncn1CCC1=CCCCC1 | · | 18.3 | 65.3* | · | 45.7 | 7.4
COc1ccc(CN2C(=O)/C(=C/c3ccc(-c4ccc(Cl)c(C(=O)O)c4)o3)SC2=S)cc1 | -21.2 | 3.2 | ? | 24.3 | · | ·
CCOC(=O)c1nc(Nc2ccc(C)cc2)c2ccccc2n1 | -16.1 | 11.1 | 12.8 | -5.3 | -3.4 | 59.9*
O=C(CCCNC(=O)c1ccc(Cl)cc1)NCc1ccccc1F | -9.1 | -3.8 | -7.3 | 6.1 | 8.8 | -8.1
CC(C)(C)NC(=O)/C(=C/c1ccco1)c1ccccc1 | -25.5 | 5.6 | 3.6 | 15.1 | 0.8 | -13.5
O=C(O)c1cccc(-c2ccc(/C=N/Nc3ccc([N+](=O)[O-])cc3)o2)c1 | -15.9 | 21.6* | 54.1 | -21.0 | -17.7 | -140.6
COC(=O)c1ccc(=O)c2nc3/c(=C/O)c(O)cc(=O)c3[nH]c12 | -6.5 | 99.5* | 85.4* | 18.1 | 23.2 | 6.0
COc1ccccc1N1CCN(C(=O)[C@H](C)NS(=O)(=O)c2ccc3c(c2)OCCCO3)CC1 | · | · | · | · | · | 41.0*
Cc1onc(-c2c(F)cccc2Cl)c1C(=O)NC(=S)NC1CCS(=O)(=O)C1 (stereo unspecified) | -6.0 | -3.7 | -8.5 | -2.6 | 0.7 | 46.8*
SMILES | DNA FID counter | PABP FP inh | eIF4H inh | NS3 helicase inh | HCV core dimer | PABP1 MLLE inh
COc1ccc(C(=O)CC(=O)C(=O)Nc2ccc(OC)c(Cl)c2)cc1 | -18.1 | 4.6 | 6.5 | 33.5 | 0.0 | -7.4
O=C(CCCN1C(=O)/C(=C\c2ccccc2)SC1=S)N1CCOCC1 | · | · | · | · | · | 35.4
C(C#CCCCCCCCCC[n+]1ccccc1)#CCCCCCCCCC[n+]1ccccc1 | 42.9* | 20.6 | 21.2 | -66.2 | -6.8 | -7.5
O=C(O)c1ccc(COc2ccccc2/C=C2\NC(=O)N(Cc3ccc(F)cc3)C2=O)cc1 | -14.5 | -2.8 | -2.5 | 7.3 | 3.7 | -4.2
Cc1cccc(NC(=O)c2sc3nc4c(c(-c5cccs5)c3c2N)CN(C)CC4)c1 | 1.2 | 68.5* | 110.1* | -17.7 | -4.1 | -12.4
C[C@H]1CN([C@@H](C)CO)C(=O)CCCn2cc(nn2)CO[C@@H]1CN(C)C(=O)Nc1ccc(-c2cccs2)cc1 | · | · | · | · | · | -4.2
CC1(OC(=O)C2CCCC2)C(=O)C=C2C=C(c3ccsc3)N(CCc3ccccn3)C=C2C1=O (stereo unspecified) | · | 45.2* | 96.8 | · | -0.8 | 17.9
COc1ccc(NS(=O)(=O)c2ccc(NC(=S)NC(=O)c3cccc(F)c3)cc2)nn1 | -10.1 | 4.9 | -1.7 | 16.0 | -2.8 | 37.9*
COC(=O)c1sc2nc(CSc3ccc(Br)cc3)[nH]c(=O)c2c1C | 5.4 | 16.8* | 51.2* | 11.9 | 1.7 | -38.7
Cc1cc(C)n2nc(SCc3ccccc3)nc2n1 | -7.6 | -9.3 | 0.2 | -13.0 | 2.5 | -8.7
O=C(Nc1cccc2ccccc12)N1CC=CCC1 | 4.4 | 94.8* | 81.4* | 0.2 | -3.2 | -7.5
CCOC(=O)CSc1nc2c(c(=O)[nH]c(=O)n2C)n1C/C=C(/C)Cl | -4.6 | -7.2 | 1.5 | 7.7 | -2.9 | 37.1*
COn1c2c(c3c4no[n+]([O-])c4ccc31)CCCC2 | -0.8 | -3.2 | 2.8 | -2.2 | 11.0 | 0.2
CNc1ncnc2c1ncn2[C@H]1CN(CCN2CCOCC2)C[C@@H](CO)O1 | · | · | · | · | · | -2.0
O=C(NCc1ccccc1)c1cccc(COc2cc(Cl)ccc2Cl)c1 | -2.0 | 13.7 | -6.3 | -2.2 | 10.8 | 9.5
COc1ccc(NC(=O)c2cc(C3CCCCN3S(=O)(=O)c3cccs3)on2)c(C)c1 (stereo unspecified) | · | · | · | · | · | 8.7
COc1ccc(-c2nc(CS(=O)CC(=O)NCC3CCCO3)c(C)o2)cc1 (stereo unspecified) | -13.4 | 3.2 | 0.2 | 4.7 | -4.3 | 14.3
O=C(O)c1ccc(Cn2cnc3cccnc32)cc1 | -3.9 | 30.6 | 55.3 | -3.8 | 5.6 | 43.0*
O=C(N/N=C/c1ccco1)c1cccc(N2CCCC2=O)c1 | -4.7 | -2.3 | 90.8* | 13.9 | 4.5 | -16.6
O=C(N/C(=C\c1ccc(Br)cc1)C(=O)N1CCOCC1)c1ccccc1Cl | -48.3 | -5.5 | -0.9 | -3.2 | 0.7 | 10.9
CC(C)(C)c1nnc2sc(SCC(=O)c3ccccc3)nn2c1=O | -8.1 | -3.2 | -1.8 | 4.8 | -3.8 | -20.1
CCC1CCCCN1C(=O)COC(=O)c1cc(C)nc2ccccc12 (stereo unspecified) | · | · | · | · | · | -0.9
CCN(CC(=O)Nc1ccc(NC(C)=O)cc1)C(=O)CSc1ncnc2sc(C)c(C)c12 | · | · | · | · | 0.3 | -13.9
O=C(CCCCl)Oc1ccc2cc(-c3ccc4ccccc4n3)c(=O)oc2c1 | -2.1 | -11.8 | 52.3* | 4.9 | -9.2 | 15.8
